Experimental data collected from several papers.
Observed: cell growth or viability

| SMILES | cell line | technique | time | IC50 |
| --- | --- | --- | --- | --- |
| O=c1[nH]c(=O)n([C@H]2C[C@H](O)[C@@H](CO)O2)cc1F | FM3A/0 | MTT | 72 h | 0.0032 µM |
| Cc1cccc(-n2ncc(Br)c(Br)c2=O)c1 | NCI-H2030 | resazurin | 96 h | 0.37 µM |
| Cc1nnc(C(=O)NC(C)(C)c2nc(C(=O)NCc3ccc(F)cc3)c(O)c(=O)n2C)o1 | COS-7 | ATP luminescence | – | 36.4 µM |
| Cc1cnc(-c2ccc(-c3ccc(NC(=O)Nc4c(F)cc(F)cc4F)cc3F)c3c2C(=O)NC3)[nH]1 | Kasumi 1 | – | – | 0.022 µM |
| CC[C@@H](C)[C@H](N)C(=O)N1Cc2ccccc2C1 | Kasumi 1 | ATP luminescence | 48 h | > 60 µM |
| CC1=C(O)C(=O)C=C2C1=CC=C1[C@@]2(C)CC[C@@]2(C)[C@@H]3C[C@](C)(C(=O)OCCCN4C(=O)C5C=CC=CC5C4=O)CC[C@]3(C)CC[C@]12C (stereo partly drawn) | MGC-803 | MTT | 48 h | 0.39 µM |
| Cc1ccc(C(=O)N(CCCN)[C@@H](c2nc3cc(Cl)ccc3c(=O)n2Cc2ccccc2)C(C)C)cc1 | MM1.S | ATP luminescence | 72 h | 0.0126 µM |
| CC1=C(O)C(=O)C=C2C1=CC=C1[C@@]2(C)CC[C@@]2(C)[C@@H]3C[C@](C)(C(=O)OCCCCCCO)CC[C@]3(C)CC[C@]12C | MGC-803 | MTT | 48 h | 0.39 µM |
| CC(=O)O[C@@]12CO[C@@H]1C[C@H](O)[C@@]1(C)C(=O)[C@H](O)C3=C(C)[C@@H](OC(=O)[C@H](O)[C@@H](NC(=O)OC(C)(C)C)c4ccccc4)C[C@@](O)([C@@H](OC(=O)c4ccccc4)[C@H]21)C3(C)C | PC-12 | MTT | – | 280 mg/L |
| Cc1cccc(Nc2ccccc2C(=O)O)c1C | mouse Peritoneal macrophage | crystal violet | 72 h | > 200 µM |
| CCc1c2c(nc3ccc(O)cc13)-c1cc3c(c(=O)n1C2)COC(=O)[C@]3(O)CC | COS-7 | ATP luminescence | – | 131 µM |
| CC1=C(O)C(=O)C=C2C1=CC=C1[C@@]2(C)CC[C@@]2(C)[C@@H]3C[C@](C)(C(=O)OCCCCO)CC[C@]3(C)CC[C@]12C | MGC-803 | MTT | 48 h | 0.27 µM |
| Cc1ccc(-c2ccc(O)cc2)c(C(=C2C=CC(=O)C=C2)c2ccc(O)cc2)c1C#Cc1ccc(O)cc1 | MGC-803 | MTT | 48 h | 15 µM |
| CC1=C(O)C(=O)C=C2C1=CC=C1[C@@]2(C)CC[C@@]2(C)[C@@H]3C[C@](C)(C(=O)OCCCCCO)CC[C@]3(C)CC[C@]12C | MGC-803 | MTT | 48 h | 0.32 µM |
| COc1cccc2c1C(=O)c1c(O)c3c(c(O)c1C2=O)C[C@@](O)(C(=O)CO)C[C@@H]3O[C@H]1C[C@H](N)[C@H](O)[C@H](C)O1 | ECa-109 | MTT | 48 h | 0.17 µM |
| COc1cc(Nc2nccc(-c3cnn4nc(OC)ccc34)n2)cc(C(F)(F)F)c1 | NCI-N87 | ATP luminescence | – | 0.64 µM |
| CC(C)n1c(/C=C/C(O)CC(O)CC(=O)O)c(-c2ccc(F)cc2)c2ccccc21 (stereo not drawn) | SW480 | SRB | 72 h | 4.24 mg/L |
| CC1=C(O)C(=O)C=C2C1=CC=C1[C@@]2(C)CC[C@@]2(C)[C@@H]3C[C@](C)(C(=O)OCCCCCCCCO)CC[C@]3(C)CC[C@]12C | MGC-803 | MTT | 48 h | 0.38 µM |
| CC(=O)O[C@@]12CO[C@@H]1C[C@H](O)[C@@]1(C)C(=O)[C@H](O)C3=C(C)[C@@H](OC(=O)[C@H](O)[C@@H](NC(=O)OC(C)(C)C)c4ccccc4)C[C@@](O)([C@@H](OC(=O)c4ccccc4)[C@H]21)C3(C)C | 143B | resazurin | 72 h | 0.0029 µM |
| CC1=C(O)C(=O)C=C2C1=CC=C1[C@@]2(C)CC[C@@]2(C)[C@@H]3C[C@](C)(C(=O)OCCCCCCCO)CC[C@]3(C)CC[C@]12C | MGC-803 | MTT | 48 h | 0.4 µM |
| O=C(O)c1cc(O)c(O)c(O)c1 | PC-12 | MTT | – | > 100 µM |
